Results from different studies.
Lines come from different studies, so protocols differ.
Observed: cell growth or viability

| Compound | cell line | method | concentration | time | quantity | result |
| --- | --- | --- | --- | --- | --- | --- |
| COc1cc(-c2ccc(-c3ccc(C(=N)N)nc3)s2)cc(OC)c1OC | SNB-19 | SRB | – | – | GI50 | 4730 nM |
| CC(C)=CCC[C@](C)(O)[C@H]1CC[C@]2(C)[C@@H]1[C@H](O)C[C@@H]1[C@@]3(C)CC[C@H](O[C@@H]4O[C@H](CO)[C@@H](O)[C@H](O)[C@H]4O[C@@H]4O[C@H](CO)[C@@H](O)[C@H](O)[C@H]4O)C(C)(C)[C@@H]3CC[C@]12C | NCI-H358 | MTT | – | 72 h | IC80 | > 100 µM |
| C#CC[C@]1(O)C[C@@H]2c3cc(OCc4cc(C)cc(C)c4)c(OCc4cc(C)cc(C)c4)cc3CCN2[C@@H](C)C1 | ASPC1 | MTT | – | – | IC50 | 791 nM |
| COc1cccc(Oc2ccccc2NC(=O)CNC(=O)c2cccc3ccccc23)c1 | SNB-19 | SRB | – | 48 h | GI50 | 617 nM |
| CN1C[C@H](C(=O)N[C@]2(C)O[C@@]3(O)[C@@H]4CCCN4C(=O)[C@H](Cc4ccccc4)N3C2=O)C[C@@H]2c3cccc4[nH]cc(c34)C[C@H]21 | WI-38 | MTT | – | 72 h | EC50 | 80 µM |
| Cc1cc(Nc2ncc(Cl)c(Nc3ccccc3S(=O)(=O)C(C)C)n2)c(OC(C)C)cc1C1CCNCC1 | KARPAS-299 | MTT | 0.55556 µg/mL | 72 h | inhibition | 73.4% |
| CC(C)C[C@H](NC(=O)[C@H](Cc1ccccc1)NC(=O)c1cnccn1)B(O)O | HCC827 | ATP luminescence | – | – | IC50 | 7.8 nM |
| N=C(N)c1ccc(OCCCCCOc2ccc(C(=N)N)cc2)cc1 | HaCaT | MTS | 20 µM | 24 h | inhibition | 11.2% |
| Cc1cc(C)cc(COc2cc3c(cc2OCc2cc(C)cc(C)c2)C2CC(O)(Cc4cn(CCCCCCNc5cccc6c5C(=O)N(C5CCC(=O)NC5=O)C6=O)nn4)CC(C)N2CC3)c1 (stereo not drawn) | ASPC1 | MTT | – | – | IC50 | 1080 nM |
| C[C@@H](Oc1cc(-c2cnn(C3CCNCC3)c2)cnc1N)c1c(Cl)ccc(F)c1Cl | KARPAS-299 | MTT | 0.008 µg/mL | 72 h | inhibition | 27.5% |
| CCCCCCCCCCCCCCCCOP(=O)([O-])OCC[N+](C)(C)C | HaCaT | MTS | 20 µM | 24 h | inhibition | 45.5% |
| COC(C)(C)CCC[C@](C)(O)[C@H]1CC[C@]2(C)[C@@H]1[C@H](O)C[C@@H]1[C@@]3(C)CC[C@H](O)C(C)(C)[C@@H]3CC[C@]12C | NCI-H358 | MTT | – | 72 h | IC80 | 81.7 µM |
| COC(=O)c1c(C)ncn1CC(c1c[nH]c2ccc(C)cc12)c1c[nH]c2ccc(C)cc12 | HaCaT | MTS | 20 µM | 24 h | inhibition | 12.2% |
| COc1ccc(-c2ccc(-c3ccc(C(=N)N)nc3)s2)cc1 | SNB-19 | SRB | – | – | GI50 | 1720 nM |
| Cc1cn(CC(c2cn(C)c3ccccc23)c2cn(C)c3ccccc23)nn1 | HaCaT | MTS | 20 µM | 24 h | inhibition | 9.6% |
| COc1cc(Nc2nccc(-c3cnn4nc(OC)ccc34)n2)cc(C(F)(F)F)c1 | EFM-192A | ATP luminescence | – | – | IC50 | > 3000 nM |
| Cc1cc(C)cc(COc2cc3c(cc2OCc2cc(C)cc(C)c2)[C@H]2C[C@](O)(Cc4cn(CCc5ccccc5)nn4)C[C@H](C)N2CC3)c1 | ASPC1 | MTT | – | – | IC50 | 794 nM |
| CCOC(=O)c1cn(CC(c2cn(C)c3ccc(C)cc23)c2cn(C)c3ccc(C)cc23)c(C)c1C(=O)OC | HaCaT | MTS | 20 µM | 24 h | inhibition | 9.5% |
